Six compounds from ChEMBL document CHEMBL3588764, “Fluoro-substituted phenylazocarboxamides: Dopaminergic behavior and N-arylating properties for irreversible binding” (Bioorg Med Chem, 2015) can be followed below.

Molecules are shown by their SMILES.

T1 sequence (P35462 whole entry): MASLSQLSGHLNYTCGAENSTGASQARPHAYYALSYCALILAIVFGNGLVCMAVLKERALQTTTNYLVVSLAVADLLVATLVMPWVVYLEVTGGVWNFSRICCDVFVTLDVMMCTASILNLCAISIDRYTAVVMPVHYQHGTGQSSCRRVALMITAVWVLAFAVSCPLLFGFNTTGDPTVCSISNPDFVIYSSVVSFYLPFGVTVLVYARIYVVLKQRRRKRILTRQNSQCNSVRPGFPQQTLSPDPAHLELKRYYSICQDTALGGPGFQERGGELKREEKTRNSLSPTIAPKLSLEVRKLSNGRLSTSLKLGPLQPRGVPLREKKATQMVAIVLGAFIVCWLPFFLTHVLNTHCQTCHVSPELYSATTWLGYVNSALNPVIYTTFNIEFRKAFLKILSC
T2 sequence (P14416 whole entry): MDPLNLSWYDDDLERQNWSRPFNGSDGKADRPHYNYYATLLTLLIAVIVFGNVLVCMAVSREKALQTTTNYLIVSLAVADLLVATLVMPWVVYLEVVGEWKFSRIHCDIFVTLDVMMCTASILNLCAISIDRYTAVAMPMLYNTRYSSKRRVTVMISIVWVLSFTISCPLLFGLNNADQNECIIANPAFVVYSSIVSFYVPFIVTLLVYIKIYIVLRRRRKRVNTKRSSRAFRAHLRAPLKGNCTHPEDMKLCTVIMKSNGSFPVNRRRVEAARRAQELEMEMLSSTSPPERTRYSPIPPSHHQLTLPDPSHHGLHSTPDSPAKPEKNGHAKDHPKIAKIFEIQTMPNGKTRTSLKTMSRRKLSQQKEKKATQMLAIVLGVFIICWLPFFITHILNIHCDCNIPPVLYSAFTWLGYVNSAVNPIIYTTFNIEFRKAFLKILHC
Chain of D(3) dopamine receptor (Homo sapiens), P35462 [L89K] (P35462 as listed by the source): as the sequence (P35462 whole entry) above, with G9S, L89K counted along it
Chain of D(3) dopamine receptor (Homo sapiens, UniProt P35462, L89K) (P35462 as listed by the source L89K): as the sequence (P35462 whole entry) above, with G9S, L89K counted along it

One experiment is filed under the species Homo sapiens. Briefly: Selectivity index, ratio of Ki for human dopamine D2 long receptor to Ki for human dopamine D3 receptor. The method in brief: (§1)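 Ratio of Ki at D2long or D2short to Ki at D3, with both Ki values from [³H]spiperone competition on CHO membranes stably expressing the human receptors.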
In the case of `COc1ccccc1N1CCN(CCCCNC(=O)/N=N/c2ccc(F)c(F)c2)CC1`, the Ratio Ki amounted to 10.
On to `CCCN(CCCCNC(=O)/N=N/c1cc(F)c(F)c(F)c1)C1Cc2ccccc2C1`, for which the Ratio Ki worked out at 8.2.
Still for that read-out and setting: the figure for `CCCN(CCNC(=O)/N=N/c1ccc(F)cc1)C1Cc2ccccc2C1` is 3.6; for `CCCN(CCNC(=O)/N=N/c1ccc(F)c(F)c1)C1Cc2ccccc2C1` it is 1.4.
On the same count and under the same terms, the figure for `CCCN(CCCCNC(=O)/N=N/c1ccc(F)c(F)c1)C1Cc2ccccc2C1` is 13; for `COc1ccccc1N1CCN(CCCCNC(=O)/N=N/c2cc(F)c(F)c(F)c2)CC1` it is 4.7.

The species named for another experiment is Homo sapiens. In words: Selectivity index, ratio of Ki for human dopamine D2 short receptor to Ki for human dopamine D3 receptor. The method in brief: as §1
Regarding `COc1ccccc1N1CCN(CCCCNC(=O)/N=N/c2ccc(F)c(F)c2)CC1`, the Ratio Ki came to 16.
On the same count and under the same terms, the result for `CCCN(CCCCNC(=O)/N=N/c1cc(F)c(F)c(F)c1)C1Cc2ccccc2C1` reads 2.4.
Still for that read-out and setting: the figure for `CCCN(CCNC(=O)/N=N/c1ccc(F)cc1)C1Cc2ccccc2C1` is 2.9.
On the same count and under the same terms, the result for `CCCN(CCNC(=O)/N=N/c1ccc(F)c(F)c1)C1Cc2ccccc2C1` reads 3; that for `CCCN(CCCCNC(=O)/N=N/c1ccc(F)c(F)c1)C1Cc2ccccc2C1`, 6.5.
On to `COc1ccccc1N1CCN(CCCCNC(=O)/N=N/c2cc(F)c(F)c(F)c2)CC1`, for which the Ratio Ki was found to be 6.8.

Another experiment has as its target T1, D(3) dopamine receptor (Homo sapiens, UniProt P35462). Briefly: Activation of wild type human dopamine D3 receptor expressed in HEK293 cells co-expressing GaqG66Di5- incubated for 120 mins by scintillation counting based myo-[3H]inositol phosphate accumulation assay. The class given is functional, cell-based.
Usually EC50 stands for the concentration needed to bring the measured effect to its halfway point. A higher EC50 goes with a less potent agent. The compound `CCCN(CCCCNC(=O)/N=N/c1cc(F)c(F)c(F)c1)C1Cc2ccccc2C1` returned an EC50 of 11 nM.
The same measure, in the same setting: the result for `CCCN(CCCCNC(=O)/N=N/c1ccc(F)c(F)c1)C1Cc2ccccc2C1` reads 6.1 nM.

A further experiment concerns the target T1, D(3) dopamine receptor. Briefly: Activation of wild type human dopamine D3 receptor expressed in HEK293 cells co-expressing GaqG66Di5- incubated for 120 mins by scintillation counting based myo-[3H]inositol phosphate accumulation assay relative to quinpirole. It counts as functional, cell-based. An outline of the steps:
(§2)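 HEK293T cells transiently co-transfected with human D3 (wild type or L89K mutant) plus GαqG66Di5; 24 h later seeded and labelled with myo-[³H]inositol. Next day, compounds in Tris/EDTA/MgCl2/DTT buffer pH 7.4 with 10 mM LiCl for 120 min at 37 °C. Total IP isolated by anion exchange and counted by scintillation; expressed as fold over basal (unstimulated = 1).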
The compound `CCCN(CCCCNC(=O)/N=N/c1cc(F)c(F)c(F)c1)C1Cc2ccccc2C1` yielded an Efficacy of 90%.
Same read-out and setting: the result for `CCCN(CCCCNC(=O)/N=N/c1ccc(F)c(F)c1)C1Cc2ccccc2C1` reads 94%.

The next experiment addresses D(3) dopamine receptor (Homo sapiens, UniProt P35462, L89K). In words: Activation of human dopamine D3 receptor L89K mutant expressed in HEK293 cells co-expressing GaqG66Di5- incubated for 120 mins by scintillation counting based myo-[3H]inositol phosphate accumulation assay. The class given is functional, cell-based.
`CCCN(CCCCNC(=O)/N=N/c1cc(F)c(F)c(F)c1)C1Cc2ccccc2C1` came in with an EC50 of 114 nM.
On the same count and under the same terms, the result for `CCCN(CCCCNC(=O)/N=N/c1ccc(F)c(F)c1)C1Cc2ccccc2C1` reads 79 nM.

The test system of the next experiment is D(3) dopamine receptor (Homo sapiens), P35462 [L89K]. Briefly: Activation of human dopamine D3 receptor L89K mutant expressed in HEK293 cells co-expressing GaqG66Di5- incubated for 120 mins by scintillation counting based myo-[3H]inositol phosphate accumulation assay relative to control. The class given is functional, cell-based. The method in brief:
as §2
Take `CCCN(CCCCNC(=O)/N=N/c1cc(F)c(F)c(F)c1)C1Cc2ccccc2C1`: the Efficacy stood at 101%.
On the same count and under the same terms, the result for `CCCN(CCCCNC(=O)/N=N/c1ccc(F)c(F)c1)C1Cc2ccccc2C1` reads 77%.

The next experiment has as its target T2, D(2) dopamine receptor (Homo sapiens, UniProt P14416). Briefly: Displacement of [3H]spiperone from human dopamine D2 long receptor expressed in CHO cell membranes. The method in brief:
(§3)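 Membranes of CHO cells stably expressing each human receptor; [³H]spiperone final 0.1–0.2 nM (D2long), 0.2 nM (D2short), 0.2–0.4 nM (D3), 0.15–0.35 nM (D4.4), set by K_D. Protein per well 4–6, 1–4, 1–6 and 5–6 µg respectively. EC50 from competition curves by non-linear regression, converted to Ki with Cheng–Prusoff; Ki mean of 3–7 independent experiments in triplicate.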
On the technique in general: Loss of bound radioactivity is the signal in a displacement assay; it reports binding, not function.
In general, Ki refers to a dissociation constant, usually derived from enzyme kinetics or from competition with a known ligand. Read a high Ki as lower affinity. Compound `COc1ccccc1N1CCN(CCCCNC(=O)/N=N/c2ccc(F)c(F)c2)CC1` displayed a Ki of 7.5 nM.
The compound `CCCN(CCCCNC(=O)/N=N/c1cc(F)c(F)c(F)c1)C1Cc2ccccc2C1` showed a Ki of 40 nM.
For the compound `CCCN(CCNC(=O)/N=N/c1ccc(F)cc1)C1Cc2ccccc2C1`, the Ki amounted to 5 nM.
The same measure, in the same setting: the figure for `CCCN(CCNC(=O)/N=N/c1ccc(F)c(F)c1)C1Cc2ccccc2C1` is 3.9 nM.
Same read-out and setting: the figure for `CCCN(CCCCNC(=O)/N=N/c1ccc(F)c(F)c1)C1Cc2ccccc2C1` is 25 nM; for `COc1ccccc1N1CCN(CCCCNC(=O)/N=N/c2cc(F)c(F)c(F)c2)CC1` it is 6.6 nM.

Another experiment has as its target T2, D(2) dopamine receptor. In words: Displacement of [3H]spiperone from human dopamine D2 short receptor expressed in CHO cell membranes. An outline of the steps: as §3
In turn, `COc1ccccc1N1CCN(CCCCNC(=O)/N=N/c2ccc(F)c(F)c2)CC1` gave a Ki of 12 nM. That is a double-digit nanomolar value.
On the same count and under the same terms, the result for `CCCN(CCCCNC(=O)/N=N/c1cc(F)c(F)c(F)c1)C1Cc2ccccc2C1` reads 12 nM.
Still for that read-out and setting: the figure for `CCCN(CCNC(=O)/N=N/c1ccc(F)cc1)C1Cc2ccccc2C1` is 4 nM; for `CCCN(CCNC(=O)/N=N/c1ccc(F)c(F)c1)C1Cc2ccccc2C1` it is 8.5 nM.
The same measure, in the same setting: the result for `CCCN(CCCCNC(=O)/N=N/c1ccc(F)c(F)c1)C1Cc2ccccc2C1` reads 13 nM.
Regarding `COc1ccccc1N1CCN(CCCCNC(=O)/N=N/c2cc(F)c(F)c(F)c2)CC1`, the Ki worked out at 9.5 nM.

Another experiment has as its target T1, D(3) dopamine receptor. In words: Displacement of [3H]spiperone from human dopamine D3 receptor expressed in CHO cell membranes. An outline of the steps:
as §3
The compound `COc1ccccc1N1CCN(CCCCNC(=O)/N=N/c2ccc(F)c(F)c2)CC1` registered a Ki of 0.72 nM.
Same read-out and setting: the figure for `CCCN(CCCCNC(=O)/N=N/c1cc(F)c(F)c(F)c1)C1Cc2ccccc2C1` is 4.9 nM; for `CCCN(CCNC(=O)/N=N/c1ccc(F)cc1)C1Cc2ccccc2C1` it is 1.4 nM.
Compound `CCCN(CCNC(=O)/N=N/c1ccc(F)c(F)c1)C1Cc2ccccc2C1` came in with a Ki of 2.8 nM.
Same read-out and setting: the result for `CCCN(CCCCNC(=O)/N=N/c1ccc(F)c(F)c1)C1Cc2ccccc2C1` reads 2 nM; that for `COc1ccccc1N1CCN(CCCCNC(=O)/N=N/c2cc(F)c(F)c(F)c2)CC1`, 1.4 nM.

A further experiment addresses T3, D(4) dopamine receptor (Homo sapiens, UniProt P21917).
T3 sequence (P21917 whole entry): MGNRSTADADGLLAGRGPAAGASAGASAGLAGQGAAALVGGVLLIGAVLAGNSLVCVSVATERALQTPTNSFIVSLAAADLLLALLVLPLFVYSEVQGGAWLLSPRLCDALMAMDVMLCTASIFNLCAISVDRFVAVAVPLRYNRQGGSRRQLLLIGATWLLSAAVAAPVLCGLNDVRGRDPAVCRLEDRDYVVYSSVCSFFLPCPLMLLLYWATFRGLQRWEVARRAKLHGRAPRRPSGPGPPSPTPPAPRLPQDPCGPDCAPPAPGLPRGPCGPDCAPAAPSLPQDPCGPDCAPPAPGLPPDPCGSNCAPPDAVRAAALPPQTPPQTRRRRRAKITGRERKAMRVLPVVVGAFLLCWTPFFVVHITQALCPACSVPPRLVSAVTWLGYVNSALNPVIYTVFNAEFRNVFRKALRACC
Briefly: Displacement of [3H]spiperone from human dopamine D4.4 receptor expressed in CHO cell membranes. An outline of the steps: as §3
`COc1ccccc1N1CCN(CCCCNC(=O)/N=N/c2ccc(F)c(F)c2)CC1` gave a Ki of 36 nM.
On the same count and under the same terms, the figure for `CCCN(CCCCNC(=O)/N=N/c1cc(F)c(F)c(F)c1)C1Cc2ccccc2C1` is 40 nM.
On to `CCCN(CCNC(=O)/N=N/c1ccc(F)cc1)C1Cc2ccccc2C1`, for which the affinity corresponds to a Ki of 0.99 nM.
Same read-out and setting: the result for `CCCN(CCNC(=O)/N=N/c1ccc(F)c(F)c1)C1Cc2ccccc2C1` reads 2 nM; that for `CCCN(CCCCNC(=O)/N=N/c1ccc(F)c(F)c1)C1Cc2ccccc2C1`, 31 nM.
Compound `COc1ccccc1N1CCN(CCCCNC(=O)/N=N/c2cc(F)c(F)c(F)c2)CC1` registered a Ki of 47 nM.
